According to publication PMC12130796 (Clinical Cancer Research, 2025):
pEC50: −log10 of the molar value. Read-outs that look alike come from different tables or passages of the source. Blank lines part the entries; values can stand above or below the compound they belong to.

Assays:
[1] = tested on: CYP2C8; settings: cited from earlier work
[2] = tested on: OATP1B2; settings: via inhibition of OATP1B2 in dorsal root ganglia cells; cited from earlier work
[3] = Plasma pharmacokinetics of paclitaxel and metabolites; assay type: in vivo, human
[4] = Plasma pharmacokinetics of nilotinib in the combination; assay type: in vivo; settings: human, oral, Mean nilotinib AUC(0–24hours)
[5] = cited from earlier work
[6] = tested on: AOGCT KGN cells; settings: read-out: EC50, inhibition of proliferation; KGN cells in vitro; cited from earlier work
[7] = tested on: patients with AOGCT; settings: case report, one patient with AOGCT, cited from earlier work
[8] = tested on: serine 10-phosphorylated histone H3 (pHH3); experiment: pHH3 quantitative immunofluorescence; assay type: in vivo, human; settings: C1D2 biopsies (after paclitaxel alone) relative to baseline, P = 0.0031
Procedure, shortened: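 Adult patients with solid tumours received IV test taxane on days 1, 8 and 15 of 28-day cycles, with oral kinase inhibitor started C1D3 during dose expansion. 18-gauge core biopsies were taken at baseline, C1D2 and C1D28, snap-frozen, thawed in neutral buffered formalin, paraffin-embedded and cut at 5 micron for quantitative IFA. Per-patient means were compared by unpaired t test assuming unequal variances.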

[9] = tested on: E-cadherin, vimentin; experiment: EMT immunofluorescence assay in tumor biopsies, log10; assay type: in vivo, human; settings: single-agent paclitaxel, C1D2 biopsies
[10] = tested on: patients with relapsed ovarian sex cord–stromal tumors; settings: weekly paclitaxel monotherapy, phase 2 arm, 32 patients (84% AOGCT); cited from earlier work

AUC(0-t) ([4]; day 8, DL2 (300 mg nilotinib twice daily, 80 mg/m^2 paclitaxel)): 51.2 µM·h
AUC(0-t) ([4]; day 8, DL3 (400 mg nilotinib twice daily, 80 mg/m^2 paclitaxel)): 90.4 µM·h
SMILES: Cc1cn(-c2cc(NC(=O)c3ccc(C)c(Nc4nccc(-c5cccnc5)n4)c3)cc(C(F)(F)F)c2)cn1 [nilotinib]
Effect on CYP2C8-mediated 6α-hydroxypaclitaxel formation [1]: inhibits
Effect on paclitaxel-induced peripheral neuropathy [2]: attenuates paclitaxel-induced peripheral neuropathy
Effect of nilotinib coadministration on plasma paclitaxel exposures ([3]; day 8 vs day 1, DL2 vs DL3): does not modulate plasma paclitaxel exposures
Published mean AUC(0–24hours) ([5]; nilotinib monotherapy): 3,848 ± 1,116 μmol/L × minutes
Cmax ([5]; read-out: Clinical Cmax, 300 mg twice-daily dosing): ~2000 nM
pEC50 [6]: 4.88

SMILES: Cc1ccc(NC(=O)c2ccc(CN3CCN(C)CC3)cc2)cc1Nc1nccc(-c2cccnc2)n1 [Imatinib]
Duration of stable disease ([7]; ref 36): over 16 months
Duration of stable disease ([7]; ref 37): 12 months

SMILES: CC(=O)O[C@H]1C(=O)[C@@]2(C)[C@H]([C@H](OC(=O)c3ccccc3)[C@]3(O)C[C@H](OC(=O)[C@H](O)[C@@H](NC(=O)c4ccccc4)c4ccccc4)C(C)=C1C3(C)C)[C@]1(OC(C)=O)CO[C@@H]1C[C@@H]2O [paclitaxel]
Change in mitotic arrest marker pHH3 [8]: significant increase
Dose proportionality of plasma concentrations ([3]; across the two doses tested (60 and 80 mg/m^2)): dose-proportional
Change in tumor EMT phenotype [9]: no obvious biologically relevant changes in EMT phenotype
Progression-free survival [10]: 14.7 months
